Data taken from ChEMBL document CHEMBL1152867, “Targeting QseC signaling and virulence for antibiotic development” (Science, 2008).
Active and inactive are the calls of the source. The rule behind the calls is not given here.

Key:
Mus musculus [1] = experiment: Toxicity in CD1 mouse assessed as monocyte counts at 20 mg/kg, po administered daily once for 5 days measured 3 days after final dose; type: organism-based; parameters: dose 20 mg/kg, route oral; details: in vivo, 72 h
How it was run: (§1)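 Female CD-1 mice (~22 g), three per group, given 20 mg/kg by oral gavage once daily for 5 days. Vehicle-only mice served as controls. Animals were weighed and observed daily. Three days after the last dose they were weighed and sacrificed. Blood was taken for chemistry and complete blood counts, and organs were weighed.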

Mus musculus [2] = experiment: Toxicity in CD1 mouse assessed as change in heart weight at 20 mg/kg, po administered daily once for 5 days measured 3 days after final dose; type: organism-based; parameters: dose 20 mg/kg, route oral; details: in vivo; how it was run: as §1
Mus musculus [3] = experiment: Toxicity in CD1 mouse assessed as mean corpuscular volume at 20 mg/kg, po administered daily once for 5 days measured 3 days after final dose; type: organism-based; parameters: dose 20 mg/kg, route oral; details: in vivo, 72 h; how it was run: as §1
[4] = Terminal half life in CD1 mouse at 20 mg/kg, iv administered as bolus dose; type: ADME, organism-based; parameters: dose 20 mg/kg, route intravenous; details: in vivo, read-out: beta t1/2
How it was run: (§2)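 Groups of three were bled terminally by cardiac puncture at set times. Plasma was acetonitrile-precipitated with internal standard and quantified by electrospray LC/MS/MS against a plasma standard curve (10-1000 ng/ml). Noncompartmental analysis was used.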

Mus musculus [5] = experiment: Toxicity in CD1 mouse assessed as phosphate levels at 20 mg/kg, po administered daily once for 5 days measured 3 days after final dose; type: organism-based; parameters: dose 20 mg/kg, route oral; details: in vivo, 72 h; how it was run: as §1
Mus musculus [6] = experiment: Toxicity in CD1 mouse assessed as change in thymus weight at 20 mg/kg, po administered daily once for 5 days measured 3 days after final dose; type: organism-based; parameters: dose 20 mg/kg, route oral; details: in vivo; how it was run: as §1
Escherichia coli [7] = experiment: Antibacterial activity against Escherichia coli infected in New Zealand white rabbit assessed as inhibition of bacterial colonization in cecum at 20 mg/kg administered along with bacterial challenge; type: functional, organism-based; parameters: dose 20 mg/kg; details: Caecum
Mus musculus [8] = experiment: Toxicity in CD1 mouse assessed as cholesterol levels at 20 mg/kg, po administered daily once for 5 days measured 3 days after final dose; type: organism-based; parameters: dose 20 mg/kg, route oral; details: in vivo, 72 h; how it was run: as §1
Mus musculus [9] = experiment: Toxicity in CD1 mouse assessed as platelet count at 20 mg/kg, po administered daily once for 5 days measured 3 days after final dose; type: organism-based; parameters: dose 20 mg/kg, route oral; details: in vivo, 72 h; how it was run: as §1
Escherichia coli [10] = experiment: Antibacterial activity against Escherichia coli infected in New Zealand white rabbit assessed as inhibition of bacterial colonization in ileum at 20 mg/kg administered along with bacterial challenge; type: functional, organism-based; parameters: dose 20 mg/kg
Mus musculus [11] = experiment: Toxicity in CD1 mouse assessed as red cell distribution width at 20 mg/kg, po administered daily once for 5 days measured 3 days after final dose; type: organism-based; parameters: dose 20 mg/kg, route oral; details: in vivo, 72 h; how it was run: as §1
Salmonella typhimurium [12] = experiment: Inhibition of norepinephrine-induced virulence gene sifA expression in Salmonella Typhimurium at 5 pM; type: functional, organism-based; details: Salmonella enterica subsp. enterica serovar Typhimurium
[13] = tested on: Francisella tularensis subsp. tularensis SCHU S4; experiment: Bacteriostatic activity against Francisella tularensis SCHU S4 at 1 uM; type: functional, organism-based
Escherichia coli [14] = experiment: Bacteriostatic activity against Escherichia coli 8624 at 1 uM; type: functional, organism-based
Escherichia coli [15] = experiment: Inhibition of epinephrine-induced EspB protein secretion in Escherichia coli 8624 at 5 nM by Western blot; type: functional, organism-based
How it was run: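 Secreted proteins in cell-free supernatant were TCA-precipitated and immunoblotted with rabbit polyclonal anti-EspA and anti-EspB, with ECL detection.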

Mus musculus [16] = experiment: Toxicity in CD1 mouse assessed as eosinophil counts at 20 mg/kg, po administered daily once for 5 days measured 3 days after final dose; type: organism-based; parameters: dose 20 mg/kg, route oral; details: in vivo, 72 h; how it was run: as §1
[17] = tested on: Francisella tularensis subsp. tularensis SCHU S4; experiment: Inhibition of virulence gene mip expression in Francisella tularensis SCHU S4 at 5 pM by quantitative real-time PCR; type: functional, organism-based
Escherichia coli [18] = experiment: Inhibition of AI3-induced Qsec-dependent virulence gene ler expression in Escherichia coli at 5 pM by quantitative real-time PCR; type: functional, organism-based
[19] = target: Beta-1 adrenergic receptor (Homo sapiens) (UniProt P08588); experiment: Activation of human beta-1-adrenergic receptor expressed in HEK293 cells assessed as cAMP release at 5 uM; type: functional, cell-based
Sequence of Beta-1 adrenergic receptor (Homo sapiens) (P08588 whole entry, looked up): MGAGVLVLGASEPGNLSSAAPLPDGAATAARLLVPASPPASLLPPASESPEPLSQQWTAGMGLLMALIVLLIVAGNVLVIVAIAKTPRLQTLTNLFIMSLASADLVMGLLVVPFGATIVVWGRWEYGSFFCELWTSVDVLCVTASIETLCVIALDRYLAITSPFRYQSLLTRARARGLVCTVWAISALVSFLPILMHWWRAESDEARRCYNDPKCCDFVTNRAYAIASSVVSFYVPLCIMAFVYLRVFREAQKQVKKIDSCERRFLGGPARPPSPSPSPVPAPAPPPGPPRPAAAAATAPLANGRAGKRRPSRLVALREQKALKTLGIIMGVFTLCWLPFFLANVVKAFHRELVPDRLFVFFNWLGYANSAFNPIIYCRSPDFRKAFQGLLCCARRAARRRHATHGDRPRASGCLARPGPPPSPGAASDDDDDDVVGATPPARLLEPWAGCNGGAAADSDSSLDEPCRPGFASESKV
How it was run: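 Live HEK293 cells carried an EPAC-based cAMP BRET reporter and expressed endogenous β2 or exogenous β1 or β3 adrenergic receptors. Cells were exposed to test compound alone at 5 μM. Values are means of triplicates, representative of 3 experiments.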

Salmonella typhimurium [20] = experiment: Antibacterial activity against Salmonella Typhimurium SL1344 infected in 129x1/SvJ mouse assessed as survival at 20 mg/kg, po administered 3 hrs pre and 3 hrs post-bacterial challenge measured after 12 days; type: functional
How it was run: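 Female 129x1/SvJ mice, 7–9 weeks old, were infected intraperitoneally with 10^8 cfu S. typhimurium SL1344. The test agent was given orally at 20 mg/kg in 5% DMSO/23% PEG400/70% Na bicarbonate pH 9/2% Tween 80, 3 h before and 3 h after infection. Controls were drug alone and infection alone. Groups of 10 mice were used and the experiment was repeated twice. Morbidity and death were recorded daily, and survivors were euthanized at day 12.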

Escherichia coli [21] = experiment: Bacteriostatic activity against Escherichia coli 8624 at 1 uM in presence of epinephrine; type: functional, organism-based
[22] = AUC in CD1 mouse at 20 mg/kg, iv administered as bolus dose; type: ADME, organism-based; parameters: dose 20 mg/kg, route intravenous; details: plasma; how it was run: as §2
[23] = AUC in CD1 mouse at 10 mg/kg, iv administered as bolus dose; type: ADME, organism-based; parameters: dose 10 mg/kg, route intravenous; details: plasma; how it was run: as §2
Mus musculus [24] = experiment: Toxicity in CD1 mouse assessed as alanine transferase levels at 20 mg/kg, po administered daily once for 5 days measured 3 days after final dose; type: organism-based; parameters: dose 20 mg/kg, route oral; details: in vivo, 72 h
Salmonella typhimurium [25] = experiment: Bacteriostatic activity against Salmonella Typhimurium SL1344 at 1 uM; type: functional, organism-based; details: Salmonella enterica subsp. enterica serovar Typhimurium str. SL1344
Mus musculus [26] = experiment: Toxicity in CD1 mouse assessed as total bilirubin levels at 20 mg/kg, po administered daily once for 5 days measured 3 days after final dose; type: organism-based; parameters: dose 20 mg/kg, route oral; details: in vivo, 72 h; how it was run: as §1
[27] = tested on: Francisella tularensis subsp. tularensis SCHU S4; experiment: Bacteriostatic activity against Francisella tularensis SCHU S4 at 1 uM in presence of epinephrine; type: functional, organism-based
Mus musculus [28] = experiment: Toxicity in CD1 mouse assessed as albumin levels at 20 mg/kg, po administered daily once for 5 days measured 3 days after final dose; type: organism-based; parameters: dose 20 mg/kg, route oral; details: in vivo, 72 h
[29] = AUC in CD1 mouse at 20 mg/kg, po; type: ADME, organism-based; parameters: dose 20 mg/kg, route oral; details: plasma
How it was run: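 Terminal cardiac bleeds were taken in groups of three at set times. Plasma was acetonitrile-precipitated with internal standard and analysed by LC/MS/MS against a spiked-plasma standard curve. Parameters came from noncompartmental analysis.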

Mus musculus [30] = experiment: Toxicity in CD1 mouse assessed as basophil counts at 20 mg/kg, po administered daily once for 5 days measured 3 days after final dose; type: organism-based; parameters: dose 20 mg/kg, route oral; details: in vivo, 72 h; how it was run: as §1
[31] = tested on: Francisella tularensis subsp. tularensis SCHU S4; experiment: Inhibition of virulence gene qseC expression in Francisella tularensis SCHU S4 at 5 pM by quantitative real-time PCR; type: functional, organism-based
Escherichia coli [32] = experiment: Antibacterial activity against Escherichia coli infected in New Zealand white rabbit assessed as inhibition of bacterial colonization in cecum at 20 mg/kg administered 3 hrs post-bacterial challenge; type: functional, organism-based; parameters: dose 20 mg/kg; details: Caecum
[33] = tested on: Francisella tularensis subsp. tularensis SCHU S4; experiment: Inhibition of virulence gene iglC expression in Francisella tularensis SCHU S4 at 5 pM by quantitative real-time PCR; type: functional, organism-based
[34] = target: Beta-1 adrenergic receptor (Homo sapiens) (UniProt P08588); experiment: Effect on dobutamine-induced human beta-1-adrenergic receptor activation expressed in HEK293 cells assessed as cAMP release at 5 uM; type: functional, cell-based
How it was run: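 HEK293 cells carried an EPAC-based cAMP BRET reporter. The agonist for β1 (exogenous) was 1 nM dobutamine, for β2 (endogenous) 100 nM terbutaline, and for β3 (exogenous) 10 nM BRL37344. Each agonist was given alone or with 5 μM compound. Live-cell cAMP was read as triplicate means, representative of 3 experiments.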

[35] = Cmax in CD1 mouse at 20 mg/kg, iv administered as bolus dose; type: ADME, organism-based; parameters: dose 20 mg/kg, route intravenous; details: in vivo; how it was run: as §2

## O=S(=O)(Nc1ccccc1)c1ccc(NC(=S)Nc2ccccc2)cc1
Mus musculus [1]
  Activity: 8.1%
Mus musculus [2]
  Activity: Non-toxic
Mus musculus [3]
  Activity: 51.7 fL
[4]
  half-life: 5.65 h
Mus musculus [5]
  Activity: 11 mg/dL
Mus musculus [6]
  Activity: Non-toxic
Escherichia coli [7]
  Activity: inactive
Mus musculus [8]
  Activity: 122 mg/dL
Mus musculus [9]
  Activity: 1075 K/uL
Escherichia coli [10]
  Activity: inactive
Mus musculus [11]
  Activity: 17.6%
Salmonella typhimurium [12]
  Activity: Active
[13]
  Activity: inactive
Escherichia coli [14]
  Activity: inactive
Escherichia coli [15]
  Activity: Active
Mus musculus [16]
  Activity: 0.7%
[17]
  Activity: Active
Escherichia coli [18]
  Activity: Active
[19]
  Activity: inactive
Salmonella typhimurium [20]
  Activity: 20%
Escherichia coli [21]
  Activity: inactive
[22]
  AUC: 5010 ng·h/mL
[23]
  AUC: 2400 ng·h/mL
Mus musculus [24]
  Activity: 31.7 U/L
Salmonella typhimurium [25]
  Activity: inactive
Mus musculus [26]
  Activity: 0.2 mg/dL
[27]
  Activity: inactive
Mus musculus [28]
  Activity: 2.6 g/dL
[29]
  AUC: 3470 ng·h/mL
Mus musculus [30]
  Activity: 0%
[31]
  Activity: Active
Escherichia coli [32]
  Activity: inactive
[33]
  Activity: Active
[34]
  Activity: inactive
[35]
  Cmax: 4750 ng/mL
